# TAAR1 ag – agonists of human TAAR1. CHO RD-HGA16 TAAR1, Fluo-8 calcium fluorescence; vehicle wells 0%, saturating PEA agonist 100%. actives 0.99% (n = 360,000). activation, % at 3 µM. Q96RJ0;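 active = activation above the mean activation of all test compounds in the run plus 3 SD, cut at about 38% in these data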
# Target sequence (Q96RJ0 whole entry, looked up): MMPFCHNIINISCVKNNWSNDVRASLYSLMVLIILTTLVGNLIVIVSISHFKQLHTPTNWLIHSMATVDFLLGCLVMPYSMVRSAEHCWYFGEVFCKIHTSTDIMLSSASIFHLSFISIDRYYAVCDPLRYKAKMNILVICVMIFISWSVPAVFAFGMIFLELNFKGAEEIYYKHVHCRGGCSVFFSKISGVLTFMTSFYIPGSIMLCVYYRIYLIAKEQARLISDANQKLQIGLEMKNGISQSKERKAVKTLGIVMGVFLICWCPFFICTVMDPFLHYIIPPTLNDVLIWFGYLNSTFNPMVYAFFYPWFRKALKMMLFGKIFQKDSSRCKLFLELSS
#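 Benchmarks: low control DMSO, high control PEA (EC100); System: CHO RD-HGA16 cells carrying human TAAR1 plus Gα16; Detection: Fluo-8 fluorescence, 5 s baseline then 140 s kinetic read; Schedule: 17-24 h plating, Fluo-8 75 min 37 °C, 30 min RT; Read-out basis: % activation from peak over basal fluorescence ratio, DMSO-to-PEA scaled.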
# OX1R antag-1 – antagonists of human orexin 1 receptor (OX1R); actives 1.8% (n = 330,000); O43613; OX1R-expressing cells, FRET antagonist read-out; inhibition, % at 6.6 µM; in the data active = inhibition mostly above about 38%, no sharp cut-off; inactive = mostly below about 40%;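 also: 0% = agonist challenge alone and 100% = reference antagonist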
# TAAR1 antag – antagonists of human TAAR1; Q96RJ0; CHO RD-HGA16 TAAR1, Fluo-8 calcium fluorescence, antagonist; inhibition, % at 3 µM; actives 1.5% (n = 360,000);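 active = inhibition above a per-plate cutoff, the mean inhibition of test compounds on that plate plus 3 SD, cut at about 49% in these data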;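 also: 0% = DMSO plus EC80 beta-PEA response and 100% = DMSO alone without agonist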
#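 Test system: RD-HGA16 CHO cells with stable hTAAR1 and Gα16 / Probe or stimulus: EC80 β-phenethylamine stimulus / Times: seeding 17-24 h prior, 75-min 37 °C, 30-min RT dye loading / Detection: Fluo-8 calcium-sensitive fluorescence / Read-out basis: % inhibition scaled between DMSO and EC80 PEA controls / Repeats: singlicate, one well per test compound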
# CHO parental Ca – counter-screen: ATP calcium response change in parental CHO cells; parental CHO-K1, ATP-induced calcium, Fluo-8 fluorescence; inhibition, % at 5.6 µM; actives 0.63% (n = 330,000);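 active = inhibition above that plate's mean sample inhibition plus 3 SD, cut at about 26% in these data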;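 also: 0% = ATP-challenged DMSO wells and 100% = DMSO wells without ATP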
#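 Assay system: untransfected parental CHO cell line. Also added: ATP agonist challenge. Dosing: one dose, 5.6 µM nominal. Measured by: Fluo-8 fluorescence. Read-out: % inhibition. Benchmarks: ATP wells versus no-ATP DMSO wells. Repeats: no replicates.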
# OX1R antag-2 – human HCRTR1 antagonism | O43613 | inhibition, % at 5 µM | actives 0.43% (n = 330,000) | CHO/OX1R cells, Fluo-8 calcium fluorescence, orexin A;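 active = inhibition above its plate's threshold, mean inhibition of all tested compounds on the plate plus 3 SD, cut at about 37% in these data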;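 also: 0% = orexin A challenge wells and 100% = SB-334867-A antagonist wells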
# GPR7 antag – antagonists of human GPR7 (neuropeptides B/W receptor 1). P48145. GPR7-expressing cells, fluorescence antagonist assay. inhibition, % at 4.4 µM. actives 1.1% (n = 290,000). AID 1861; in the data active = inhibition above about 16%, passing the limit was not always enough;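 also: cells stimulated with the agonist NPW; 0% = agonist with vehicle and 100% = vehicle without agonist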
# Target sequence (P48145 whole entry, looked up): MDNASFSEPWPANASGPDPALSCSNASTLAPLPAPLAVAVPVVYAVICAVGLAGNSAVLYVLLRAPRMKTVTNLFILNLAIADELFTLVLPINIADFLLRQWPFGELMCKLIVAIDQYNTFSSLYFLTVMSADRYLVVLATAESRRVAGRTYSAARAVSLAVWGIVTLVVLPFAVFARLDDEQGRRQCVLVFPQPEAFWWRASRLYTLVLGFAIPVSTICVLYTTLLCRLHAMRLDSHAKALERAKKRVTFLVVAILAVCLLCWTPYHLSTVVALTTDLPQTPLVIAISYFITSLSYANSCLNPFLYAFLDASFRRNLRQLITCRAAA
# OX1R Ca confirm – OX1R (human) antagonism, confirmed | shares compounds with OX1R antag-2 | CHO/OX1R cells, orexin A calcium Fluo-8 fluorescence | inhibition, % at 5 µM | actives 38% (n = 1,100); in the data active = inhibition above about 29%;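 also: 0% = agonist challenge alone and 100% = reference antagonist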
# CHO Ca triplic – counter-screen for OX1R antagonists: effect in parental CHO cells; inhibition, % at 5.6 µM; shares compounds with OX1R antag-2; actives 9.3% (n = 1,100); parental CHO-K1, ATP-induced calcium, Fluo-8 fluorescence; AID 492965;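 active = inhibition above a per-plate limit, the mean inhibition of that plate's test compounds plus 3 SD, cut at about 25% in these data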;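 also: 0% = ATP challenge with DMSO and 100% = DMSO without ATP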
# OX1R HTRF conf – confirmation of human orexin 1 receptor antagonists, HTRF format; shares compounds with OX1R antag-1; OX1R-expressing cells, HTRF antagonist assay; inhibition, % at 6.6 µM; actives 49% (n = 1,800); AID 492964; in the data active = inhibition above about 55%;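 also: CHO cells expressing OX1R stimulated with orexin A at about EC80; 0% = agonist challenge alone and 100% = reference antagonist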
# CHO-K1 HTRF cnt – counter-screen: parental CHO-K1 HTRF response. parental CHO-K1 cells, HTRF counterscreen. actives 48% (n = 1,800). AID 493232. shares compounds with OX1R antag-1. inhibition, % at 6.6 µM; in the data active = inhibition above about 17%;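 also: 0% = agonist challenge with vehicle and 100% = vehicle alone without agonist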
# Starred values were filed as active, the others as inactive; . = no result shown. Compounds with a hit are over-represented: about 4.6% of the library has one in this group of screens.
SMILES,TAAR1 ag,OX1R antag-1,TAAR1 antag,CHO parental Ca,OX1R antag-2,GPR7 antag,OX1R Ca confirm,CHO Ca triplic,OX1R HTRF conf,CHO-K1 HTRF cnt
O=C(CSc1nnc(NC(=O)C2CC2)s1)Nc1ccccc1Cl,10,14,1,2,-3,-6,.,.,.,.
COc1ccccc1N1C(=O)c2cccc3c(N(C)CCO)ccc(c23)C1=O,22,4,8,8,4,-11,.,.,.,.
CCn1c(SCC(=O)Nc2ccc3c(c2)oc2ccccc23)nnc1-c1ccc(N)cc1,6,84*,0,-3,36,5,37*,-21,42,-14
Cc1nc2c(=O)[nH]c(=S)[nH]c2[nH]c1=O,8,.,-32,.,.,.,.,.,.,.
O=S(=O)(c1ccc2c(c1)OCCO2)N1CCN(Cc2ccccc2)CC1,7,15,13,-2,28,4,-4,-4,.,.
COc1cccc(-c2cc3nc(-c4ccccc4)cc(N4CCC5(CC4)OCCO5)n3n2)c1,-1,43*,33,-13,46*,-8,18,-2,53,10
CC(C)C(NS(=O)(=O)c1cccc2nsnc12)C(=O)N1CCn2c1nc1ccccc12 (configuration not stated),0,134*,13,-14,27,-6,19,-9,92*,16
COc1ccc(N(CC(=O)NC(C)c2ccccc2)S(=O)(=O)c2c(C)noc2C)cc1 (configuration not stated),-2,67*,-10,-23,44,-13,18,-10,66*,-3
O=C(Nc1ccc2c(c1)N(S(=O)(=O)c1cccs1)CCC2)c1c(F)cccc1F,2,69*,-41,-3,20,.,37*,1,66*,3
CCOc1ccccc1NC(=O)C1CCCN1S(=O)(=O)c1ccccc1C(F)(F)F (configuration not stated),-1,79*,-2,-21,76*,.,39*,-16,85*,-4
O=C(C(=O)N1CCN(C(=O)C2CCC2)CC1)c1cccc(C(F)(F)F)c1,0,.,-11,.,.,.,.,.,.,.
C[C@@H]1CN([C@H](C)CO)C(=O)c2cc(NS(=O)(=O)c3ccccc3)ccc2O[C@@H](C)CCCCO[C@@H]1CN(C)Cc1ccccc1,-1,.,-23,.,.,.,.,.,.,.
COc1ccc(NC(=O)CSc2nc3sc(C)cc3c(=O)n2C)c(OC)c1,-1,88*,-5,-8,43*,-1,31*,-16,86*,-15
Oc1ccccc1-c1nc(NCC2CCCO2)c2ccccc2n1 (configuration not stated),5,97*,37,-21,63*,9,44*,-7,88*,16
O=C(CSc1ncn[nH]1)Nc1cccc(S(=O)(=O)N2CCCCCC2)c1,4,19,-3,-16,-3,4,.,.,.,.
COc1ccccc1NC(=O)[C@@H]1CCCN1S(=O)(=O)c1ccc(Cl)cc1,5,58*,-13,-11,48*,.,52*,-27,70*,-22
Cc1cc(Cl)ccc1OCCCC(=O)NCCN1C(=O)S/C(=C\c2cccnc2)C1=O,8,114*,9,-25,94*,-11,94*,-6,91*,10
CC(C)NC(=O)C1(C)CCCN1C(=O)c1ccccc1Br (configuration not stated),1,.,-21,.,.,.,.,.,.,.
CC(NC(C)c1ccccc1Cl)C(=O)Nc1cccc(S(=O)(=O)N2CCCCC2)c1 (configuration not stated),5,88*,-9,-21,89*,.,80*,-14,89*,-1
Cc1cc(C)nc(NC(=O)CSc2nc3ccccc3s2)n1,12,98*,-11,-11,43*,5,42*,-8,82*,-1
O=C(CNc1cccc(S(=O)(=O)N2CCCC2)c1)Nc1ccc(C(F)(F)F)cc1,19,20,18,20,25,.,4,12,.,.
O=C(COC(=O)c1cccc(S(=O)(=O)N2CCCC2)c1)Nc1ccc(Cl)cc1,14,.,14,.,.,.,.,.,.,.
COC(=O)c1ccc2cc(C)cc(C)c2n1,-3,.,-8,.,.,.,.,.,.,.
CCOc1cc(S(=O)(=O)Nc2ccc(Cl)cn2)ccc1Cl,6,26,7,-14,-9,-15,.,.,.,.
CCn1c(SCC(=O)Nc2cc3oc4ccccc4c3cc2OC)nnc1-c1cccs1,1,83*,-4,-25,50*,-3,49*,-11,89*,6
SMILES,TAAR1 ag,OX1R antag-1,TAAR1 antag,CHO parental Ca,OX1R antag-2,GPR7 antag,OX1R Ca confirm,CHO Ca triplic,OX1R HTRF conf,CHO-K1 HTRF cnt
Cn1c2ccccc2c(=O)c2cc(C#Cc3cccc(N)c3)ccc21,.,92*,.,-11,55*,.,40*,6,88*,13
CCCCc1c(-c2ccccc2OC)ncn1Cc1cccc(C)c1,-1,.,18,.,.,.,.,.,.,.
O=C(NCCS(=O)(=O)NCc1ccccc1Cl)c1ccc2c(c1)OCO2,1,5,-19,-13,-3,.,.,.,.,.
C=CCNCCOCCOc1ccc(Cl)cc1C(C)(C)C,11,8,2,-6,-16,5,.,.,.,.
CN(C)S(=O)(=O)Oc1ccsc1C(=O)Nc1ccc(Br)cc1,0,42,12,-15,-35,5,.,.,.,.
COC(=O)N1C[C@H](OCCCOCc2ccccc2)[C@H]2C[C@@H]1c1ccccc1O2,-1,.,-19,.,.,.,.,.,.,.
O=S(=O)(NCCOc1ccccc1Cl)c1ccc2oc3ccccc3c2c1,6,99*,3,10,55*,-3,8,-9,66*,-9
COc1cc(-c2nc3ccc(C)cn3c2NCc2ccccc2)ccc1-c1cccc(Cl)c1,4,16,22,-8,-6,.,.,.,.,.
Cc1ccc(CCNC(=O)CN(c2ccc(C)cc2)S(=O)(=O)c2c(C)noc2C)cc1,-3,80*,-42,-45,60*,2,30*,-28,80*,8
Cc1cc(NC(=O)CSc2nc3ccccc3[nH]2)n(-c2ccccc2)n1,2,60*,-39,-35,61*,-6,27,-18,62*,-9
O=C(Nc1ccc(S(=O)(=O)N2CCOCC2)cc1)c1ccc([N+](=O)[O-])o1,6,63,-20,-6,4,6,.,.,.,.

# Source: PubChem (The Scripps Research Institute Molecular Screening Center)
